Experimental data taken from ChEMBL document CHEMBL1134314, “Characterization of the 1H-cyclopentapyrimidine-2,4(1H,3H)-dione derivative (S)-CPW399 as a novel, potent, and subtype-selective AMPA receptor full agonist with partial desensitization properties” (J Med Chem, 2001).
Active and inactive are the calls of the source. No cut-off for these calls is given here.

Columns and labels:
[1] = target: Glutamate receptor ionotropic, kainate; assay: Binding affinity towards Ionotropic glutamate receptor kainate in rat brain; format: tissue-based
Outline: (§1)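 Radioligand competition binding on native ionotropic glutamate receptors in rat brain membranes. Inactivity was defined at 10^-4 M. Values are means ± SEM of three to four competition experiments, each run in triplicate.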

[2] = target: Glutamate receptor ionotropic, AMPA (Rattus norvegicus, UniProt P19490+P19491+P19492+P19493); assay: Binding affinity towards AMPA receptor in rat brain; format: tissue-based
[3] = target: Glutamate NMDA receptor (Rattus norvegicus) (UniProt P35439+Q00959+Q00960+Q00961+Q62645+Q8VHN2+Q9R1M7); assay: Binding affinity towards NMDA receptor; not active; format: protein-complex assay; outline: as §1
[4] = Hill slope was determined

Ki [1] | Ki [2] | NA [3] | Hill coefficient [4] | Structure (SMILES)
> 10 µM | 1.37 µM |  |  | N[C@@H](Cn1c2c(c(=O)[nH]c1=S)CCC2)C(=O)O
7.94 µM |  | inactive | 0.95 nH [middle of 8 runs] | N[C@@H](Cn1c2c(c(=O)[nH]c1=O)CCC2)C(=O)O
